Measurements reported in the EternaBench riboswitch data.

System: MS2 coat protein
Assay: apparent Kd, MS2 coat protein; higher = weaker binding; RNA-MaP array; FMN 200 µM where present
Procedure, shortened: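 The apparent Kd is reported as the median of filtered per-cluster binding-curve fits. To get these curves, designs transcribed by stalled E. coli RNA polymerase on Illumina sequencing-chip clusters were titrated with SNAP-549-labelled MS2 coat protein from 0.7 or 1.5 nM, doubling to 3 µM. Titrations were run without and then with constant ligand in 100 mM Tris-HCl pH 7.5, 80 mM KCl, 4 mM MgCl2, BSA, DTT, yeast tRNA and Tween-20, and green signal was normalised to red-channel RNA signal and control-cluster median Fmax.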

[1] = designed as: OFF switch for flavin mononucleotide, no ligand
[2] = ligand present: flavin mononucleotide, designed as: OFF switch for flavin mononucleotide
[3] = designed as: ON switch for flavin mononucleotide, no ligand
[4] = ligand present: flavin mononucleotide, designed as: ON switch for flavin mononucleotide

Sequence | apparent Kd [1] [nM] | apparent Kd [2] [nM] | apparent Kd [3] [nM] | apparent Kd [4] [nM]
CCUUUACAUGAGGAUCACCCAUGUCAGGAUAUCCUGUGGUGUUGUCUCGGGCGACACAUGAGCCAGGAGAAGGGACGAAGGGAA | 49 | 76.3 | – | –
AAGAAGUCAGGAUAUCCAUGGCGGCACUUGCGUGGUGGCGUGGAGAAGGGACAUGAGGAUCACCCAUGUAAAGC | 47.1 | 32.8 | – | –
UGUCGGAGCAGAGGAUAUUACAUGAGGAUCACCCAUGUAUGAACCAAUAGAUGGAAACAGCAAUGUAAGAAGGCUGCUCCGACA | 95.9 | 346 | – | –
GGGCUGUCAGGAUAUGCUAGUGCUAGUGAAAGCUAGUGCUAGUAGAAGGGACAUGAGGAUCACCCAUGUGGCCC | 31.4 | 30.9 | – | –
GCCCGGGCAAACAUGAGGAUCACCCAUGUGUUAUACUUAAUAUAGGAUAUGUUUAUACUUUUUGGGCAGAAGGAUGGCCCGGGC | – | – | 35.1 | 32.4
CCUCGCUGUUAGAAGGCACCUUCGGCUUUGGCUUUUGGAGUUGGGCGAUGGUGAGGAUAUAACAUGAGGAUCACCCAUGUUCAA | – | 65.1 | – | –
CGCACUGAUAGAGGAUAUGUUUAACAUGAGGAUCACCCAUGUGUACAAGAAUCAAUAUUUAUCAAACAGAAGGCUAUUAGUGCG | 5.06 | 4.08 | – | –
CCCAAACUUGGGCUUGGUGGUGCAUAGGAUAUGCUUGAACAUGAGGAUCACCCAUGUGCAACUGUGCAGAAGGGUGCAGGGCCU | – | – | 12.7 | 8.31
UUGGACGUCGUAGGAUAUGUAGGAUAUUCCUACAUGAGGAUCACCCAUGUUGACAUGGAAGAAGUACAGAAGGACGAUGUCCAU | – | – | 15.9 | 4.5
AUAAUGAGAGGAUAUACAUGAGGAUCACCCAUGUUAUUAUCACGUCGUGCUCCAUUACGUAGAAGGCUCAUUUA | 22 | 84.1 | – | –
AUAAAUCAUGUAGGAUAUGCGUGGCGAAGCUAUGCAGAAGGACAUGAGGAUCACCCAUGUCUUUCCGUCUGCGUACAGACGGAA | 33.4 | 311 | – | –
CGGCAAGUCACAGGAUAUGGUGAUGUACAUGAGGAUCACCCAUGUCCGUCUUCUCUCACAAGAUGCCAGAAGGGUGACUCCCGG | – | – | 852 | 120
GAGGACUGAUAAUAAUGUAGAAAUACAUGAGGAUCACCCAUGUAGGAUAUCGUCAGGAAUACUGACGAGAAGGACAUACAGUCC | 16 | 23.2 | – | –
UUUGAUUAUGUGAGGAUAUACUGUUUGUAUUGAUUGUAGAAGGUACAUGAGGAUCACCCAUGUUUUGUAUUUAU | 18.6 | 19.4 | – | –
UAAGAGUGAGGAUAUACGUCGCUGGUCCGGAUGGACGCAUGACAUGAGGAUCACCCAUGUAGAAGGCACAAAAC | 35 | 130 | – | –
CCGGAAAUGCAGGAUAUCGUAUCGGAUACGAUACGAGAAGGGUAUACAUGAGGAUCACCCAUGUGUCCUGCCGG | 42.5 | 40.6 | – | –
AUCCGGCGUGUAGGAUAUGGAAAAGAUUAGGAACCAGAAGGACAUGAGGAUCACCCAUGUACAUGUAAACAGUCAUCACCGGAA | 11.4 | 28.6 | – | –
ACUACGAUAGCGAUAUGAUCGAGAGAUCAUGUCGCUAAAUUUAGAAGGACAUGAGGAUCACCCAUGUAGGAUAUGGGUCGUAGA | – | – | 28 | 9.62
UUGGACGUCGUAGGAUAUGUAGGAUAUUCCUACAUGAGGAUCACCCAUGUUGACAUGGAAGAAGGACAGAAGGACCAUGUCCAU | – | – | 451 | 14.8

Sequence | apparent Kd [1] [nM] | apparent Kd [2] [nM] | apparent Kd [3] [nM] | apparent Kd [4] [nM]
GAUCUGAUAGGAUAUACAUGAGGAUCACCCAUGUGCGAGCUAGCGAAAGCUAGCUCAGGUAGAAGGGUCAGAUC | 12 | 15.5 | – | –
CCCUCACCAGUCAGGAUAUCUUGUGCGAAAAUGCUAGAGAAGGGACAUGAGGAUCACCCAUGUGCCUGCAAGGA | 17.1 | 17.9 | – | –
GCCCAAUCCACUUCGGGCCCAGACAGAAGGGCACACGGUCUAAGUCACAUGAGGAUCACCCAUGUGCAGGAUAUGUCUCGACUC | 9.88 | 50.3 | – | –
UUGGACGUCGUAGGAUAUGUAGGAUAUUCCUACAUGAGGAUCACCCAUGUUGACAUGGAAGAAGGACAGAAGGACGAUGUCCAU | – | – | 566 | 14.2
UUUAUUUAGGCAGGAUAUACAUGUAUAUAUAUUUUUUUAUAUAUUAUUACAUGAGGAUCACCCAUGUAGAAGGGCCUUAUUAUA | 75.6 | 89.1 | – | –
GUCAGCUCGUGAGGAUAUACAACACUGCUUCGGCAGUGUAUGAAGAUCACAUGAGGAUCACCCAUGUAGAAGGCACGAGCUGAU | 9.93 | 176 | – | –
AUCAGCUCGUCAGGAUAUACGUCACUGCGUCAGCAGUGUGGUAAGAUCACAUGAGGAUCACCCAUGUAGAAGGGACGAGCUGUU | 13.2 | 269 | – | –
UCUAUGUAGAUUCGUCAAUACAGUUAGGAUAUGAGAUACAUGAGGAUCACCCAUGUGCAUGUGGAUUAGAAGGAACAAUUAACU | 93.4 | 69.8 | – | –
CCCAUCGCAUGAGGAUAUGCUCCGGUUUCCGGAGCAGAAGGCAUGUCAUAAGACAUGAGGAUCACCCAUGUAGUUAAGAUGGGA | – | – | 529 | 30.4
AGCCGAAGCGCAGGAUAUACAUGUAUACAUGAGGAUCACCCAUGUAGCAACACGUGGUAGUGAUUGUAGAAGGGUGCUCGGCGC | – | – | 32.8 | 30
UGCGGUUGAGGAUAUACGUAGAAAUAGAUUCAUGUAAAACUACAUGAGGAUCACCCAUGUAGAAGGCAAUCGCU | 25.7 | 217 | – | –
AAAAGCAGAGGAUAUACAUAAUUAUGACGAAAGUCAUAAAAACAUGAGGAUCACCCAUGUAGAAGGCUGCAAAA | 24.4 | 34.1 | – | –
GUCAGCUCGUGAGGAUAUACAACACUGCUUCGGCAGUGUUUUAAGAUCACAUGAGGAUCACCCAUGUAGAAGGCACGAGCUGAU | 6.29 | 44 | – | –
UUUUUUUUUAGAGGAUAUAUUGUGUGUUAUAUAAUAGAAGGCUAAACAUGACAUGACACAUGAGGAUCACCCAUGUAUGUCCAU | – | – | 22.7 | 18.2
UAAGUUGAGGAGAAGGGAGCACAUGAGGAUCACCCAUGUGGUUCUUUGUGCUCAGGAUAUCCAUGGAGCGCCGACGCGUUCCCG | 89.2 | 15.6 | – | –
GGAUCGAAUGUGAGGAUAUACCUAUGGAUACAUAGGUAGAAGGCACAUGAGGAUCACCCAUGUUCCUACGGUCC | 81.7 | 680 | – | –
ACGUUUUAUGCAGGAUAUUGACUUAUAUUUAAACAAGAAGGGCAAUACAUGAGGAUCACCCAUGUUAUCAUGGUAUUUAAGUUC | 82.2 | 53.9 | – | –
UUAAAAGUGACAUGAGGAUCACCCAUGUGAAUUAGUAGUAGCAGAAGGCACGUGGGAAGACCAAGUGAGGAUAUGUAGCUUUAA | – | – | 515 | 44
CAGUCUACAGGAUAUACAUGAGGAUCACCCAUGUGUAUUCACUUUCAGUAGUCCAUAUGUAGAAGGGUAGACUG | 15.9 | 22.5 | – | –

Sequence | apparent Kd [1] [nM] | apparent Kd [2] [nM] | apparent Kd [3] [nM] | apparent Kd [4] [nM]
AACAGUACAGGAUAUACAUGAGGAUCACCCAUGUGAAGAAUAAGUGGAGUACCACAAAGUAGAAGGGUACUGGA | 26.7 | 132 | – | –
AAAGUUUAAGCAGGAUAUCGACCAUUCCUUGAUGCUUCAUUGGUGCACAUGAGGAUCACCCAUGUCGAGAAGGGCUAUGAAGCU | 15.6 | 47.4 | – | –
UUAUAUAGUGUGAGGAUAUGCUGGUCCUUGGAUCAGCAGAAGGCACAUGAGGAUCACCCAUGUAAUAUAUUAUU | 67.1 | 156 | – | –
UUAAAUCGAAACAUGAGGAUCACCCAUGUGUUGUAAUUAAUAUAGGAUAUGUAUAUACUUUUAUAAUAGAAGGAUGAUAAUACU | – | – | 15.4 | 11.1
ACAACCAGAGGAUAUGCGCAUAGAUCAGACUUUGUUUCUGAACAUGAGGAUCACCCAUGUAGAAGGCUGUAACA | 34.9 | 33.9 | – | –
GGUUGUCAUCGUCGUCCUUUCGUUACAUGAGGAUCACCCAUGUAGGAUAUGCUGCAUUCGAUGUGGCAGAAGGGCAUGUGUGUU | 18.1 | 31.6 | – | –
UUAUAAAGAGUGAGGAUAUGCUGGUCCAUGGAUCAGCAGAAGGCACAUGAGGAUCACCCAUGUAAAAUAAUAUU | 18.3 | 37.6 | – | –
GGAGCACACAUUAACAUGAGGAUCACCCAUGUCAAAAGACAUGAGGAUAUGGAUCCGAAAAGGAUCCAGAAGGCAUGGCGCUCC | – | – | 103 | 9.9
GGGCUGUCAGGAUAUGGGCCCGGGCCCGAAAGGGCCCGGGUUUAGAAGGGACAUGAGGAUCACCCAUGUGGCCC | 32.5 | 37.2 | – | –
AGAGACCUCACAGGAUAUGCUGGACUUUGUCCAGCAGAAGGGUGAAAACAUGAGGAUCACCCAUGUAUGGUCUCCAAAUUUAAC | – | – | 187 | 12.7
UGAUCGAGAGAUCUUAGAUUCUGGUAGGAUAUACAACAGUUGCGCUUUACAUGAGGAUCACCCAUGUAGAAGGACUAGAGUCUA | 7.55 | 8.78 | – | –
CUCUUGUCAGGAUAUUAUGGACGAUAGCAGGGCUACGUCAGUGAGAAGGGACAUGAGGAUCACCCAUGUAAAAU | 83.6 | 55.2 | – | –
CGGCGGAAAGGAUAUGCAUUAAUAUCAAAAUGUGGGCCACGACAUGAGGAUCACCCAUGUAGAAGGUUCAGCCG | 16 | 14.3 | – | –
GGCCCGCGCGUGAGGAUAUGCUGAUCCCAGGAUUAGCAGAAGGCACAUGAGGAUCACCCAUGUCCAACUUGUCU | 32.6 | 57 | – | –
UGUCUGUCAGGAUAUCCAGAAGAGAAGAAAGUAAGAUGAGUGGAGAAGGGACAUGAGGAUCACCCAUGUAAUUA | 31 | 36.4 | – | –
AGAGUGUGAGGAUAUAUGGUAAAAGUGAAGAGAGAGGAGGAGUAGAAGGUACAUGAGGAUCACCCAUGUUUGGA | 42.8 | 36.7 | – | –
UUUUAACAUGAGGAUCACCCAUGUGAGGAUAUCGAAAUUUAUAUUAAUAUUAAUAUAACGAGAAGGCACAUUUU | 52 | 70.2 | – | –
GGGCUGGUAACAGGAUAUCGUGCCUGGCCGGAUUACAUGAGGAUCACCCAUGUCGUUGGAACCAACGAGAAGGGUUGCCUCCCG | – | – | 199 | 28.7
